ChEMBL document CHEMBL4765370, “Design, synthesis, and biological evaluation of aryl piperazines with potential as antidiabetic agents via the stimulation of glucose uptake and inhibition of NADH:ubiquinone oxidoreductase” (Eur J Med Chem, 2020)
In brackets after ≈: the same amount, converted by molar mass.

Key:
[1] = AUCall in C57 Black mouse muscle at 10 mg/kg, iv; type: ADME, organism-based, Muscle tissue; design: dose 10 mg/kg
Summary of the method: (§1)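 Male C57BL/6 mice were given a single 10 mg/kg dose either intravenously or orally. The oral and IV solutions were formulated in 10% DMSO, 10% cremaphor and 80% saline. Concentrations in plasma and in the tissues collected were determined after dosing, with n = 3 per route. Values are given as mean ± SEM.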

[2] = Cmax in C57 Black mouse brain at 10 mg/kg, iv; type: ADME, organism-based; design: route intravenous, dose 10 mg/kg; summary of the method: as §1
[3] = AUCinfinity in C57 Black mouse brain at 10 mg/kg, iv; type: ADME, organism-based; design: time infinity, route intravenous, dose 10 mg/kg; summary of the method: as §1
[4] = AUClast in C57 Black mouse muscle at 10 mg/kg, iv; type: ADME, organism-based, Muscle tissue; design: time 0 - last, route intravenous, dose 10 mg/kg; summary of the method: as §1
[5] = Cmax in C57 Black mouse brain at 10 mg/kg, po; type: ADME, organism-based; design: route oral, dose 10 mg/kg; summary of the method: as §1
[6] = Half life in C57 Black mouse kidney at 10 mg/kg, po; type: ADME, organism-based
Summary of the method: (§2)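 Male C57BL/6 mice (n = 3) dosed at 10 mg/kg by IV or oral (PO) route. Dosing solutions were formulated in 10% DMSO, 10% cremaphor and 80% saline. Compound levels were measured in plasma and tissues over time, and values are given as mean ± SEM.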

[7] = AUCinfinity in C57 Black mouse liver at 10 mg/kg, po; type: ADME, organism-based; design: time infinity, route oral, dose 10 mg/kg; summary of the method: as §1
[8] = Half life in C57 Black mouse liver at 10 mg/kg, po; type: ADME, organism-based; summary of the method: as §2
[9] = Volume of distribution in C57 Black mouse kidney at 10 mg/kg, iv; type: ADME, organism-based; summary of the method: as §2
[10] = Intrinsic clearance in human microsomes at 1 uM up to 120 mins by HPLC/MS-MS analysis; type: ADME, Microsome
[11] = Half life in C57 Black mouse spleen at 10 mg/kg, po; type: ADME, organism-based; summary of the method: as §2
[12] = Volume of distribution in C57 Black mouse liver at 10 mg/kg, iv; type: ADME, organism-based; summary of the method: as §2
[13] = AUCinfinity in C57 Black mouse spleen at 10 mg/kg, iv; type: ADME, organism-based; design: time infinity, route intravenous, dose 10 mg/kg; summary of the method: as §1
[14] = Volume of distribution in C57 Black mouse brain at 10 mg/kg, iv; type: ADME, organism-based; summary of the method: as §2
[15] = Tmax in C57 Black mouse plasma at 10 mg/kg, po; type: ADME, organism-based; summary of the method: as §2
[16] = Efflux ratio of apparent permeability in MDCK-MDR1 cells at 10 uM after 30 mins by LC-MS/MS analysis; type: ADME, cell-based, Canis lupus familiaris; conditions: dog
Summary of the method: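 hMDR1-MDCK monolayers on filters; compound at 10 µM final in DMEM (from 10 mM DMSO stock) with 10 µM propranolol internal standard in donor. Transfer measured apical-to-basolateral and basolateral-to-apical over 30 min; receiver samples by LC-MS/MS; n = 3.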

C2C12 = assay: Induction of glucose uptake in mouse C2C12 cells assessed as [3H]2-deoxyglucose uptake preincubated for 16 hrs followed by followed by [3H]2-deoxyglucose addition and measured after 10 mins by liquid scintillation counting method; type: functional
Summary of the method: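 C2C12 mouse myoblasts were grown in high-glucose DMEM with 10% FBS. At 80% confluence they were differentiated into myotubes with 2% horse serum. Myotubes were exposed to compound (10 µM) for 16 h in medium with 0.1% horse serum, then washed with KRB pH 7.4 and given 1 µCi/mL [3H]-2-deoxyglucose for 10 min at 37 °C. After ice-cold washes and 0.1% SDS lysis, scintillation counts were normalised to BCA protein. Results are fold change vs DMSO, mean ± SEM, one-way ANOVA.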

[17] = AUCall in C57 Black mouse plasma at 10 mg/kg, po; type: ADME, organism-based; design: dose 10 mg/kg; summary of the method: as §1
CYP2D6 = CYP2D6 (Homo sapiens, UniProt P10635); assay: Inhibition of human CYP2D6 using fluorogenic substrate incubated for 60 mins in presence of NADPH by fluorescence assay relative to control; type: ADME; conditions: probe fluorogenic substrate
CYP2D6, sequence (P10635 whole entry): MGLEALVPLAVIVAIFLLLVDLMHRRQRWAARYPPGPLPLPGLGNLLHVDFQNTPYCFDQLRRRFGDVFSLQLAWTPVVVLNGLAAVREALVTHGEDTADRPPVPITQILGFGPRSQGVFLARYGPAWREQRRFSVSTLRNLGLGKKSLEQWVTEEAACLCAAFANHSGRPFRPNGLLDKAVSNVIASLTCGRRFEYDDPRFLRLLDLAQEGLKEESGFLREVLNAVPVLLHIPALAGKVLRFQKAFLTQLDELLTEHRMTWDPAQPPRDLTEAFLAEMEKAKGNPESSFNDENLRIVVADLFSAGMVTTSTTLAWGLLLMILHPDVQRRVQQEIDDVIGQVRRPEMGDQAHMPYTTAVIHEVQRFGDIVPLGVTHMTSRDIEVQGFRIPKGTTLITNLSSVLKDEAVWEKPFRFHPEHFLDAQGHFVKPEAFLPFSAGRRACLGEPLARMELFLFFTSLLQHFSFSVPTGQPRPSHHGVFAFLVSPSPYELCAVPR
Summary of the method: (§3)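 Baculosomes each expressing a single cDNA-derived human P450 isozyme were incubated with compound at 10 µM, a fluorogenic substrate and NADPH. Incubation was at 37 °C for at least 60 min before fluorescence was read, n = 3.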

[18] = AUCinfinity in C57 Black mouse brain at 10 mg/kg, po; type: ADME, organism-based; design: route oral, time infinity, dose 10 mg/kg; summary of the method: as §1
[19] = Metabolic stability in mouse hepatocytes assessed as hepatic extraction ratio at 1 uM up to 120 mins by HPLC-MS/MS analysis; type: ADME, cell-based, Hepatocyte
Summary of the method: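 Cryopreserved hepatocytes (human or mouse) added to buffer containing compound at 1 µM; incubated at 37 °C up to 120 min, stopped with acetonitrile containing internal standard. Centrifuged supernatant analysed for parent compound by HPLC-MS/MS; n = 2. Half-life and intrinsic clearance (µL/min/10^6 cells) derived; extraction ratio reported from these.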

[20] = AUCall in C57 Black mouse kidney at 10 mg/kg, iv; type: ADME, organism-based; design: dose 10 mg/kg; summary of the method: as §1
[21] = Volume of distribution in C57 Black mouse plasma at 10 mg/kg, iv; type: ADME, organism-based; summary of the method: as §2
[22] = AUClast in C57 Black mouse liver at 10 mg/kg, po; type: ADME, organism-based; design: time 0 - last, route oral, dose 10 mg/kg; summary of the method: as §1
[23] = Cmax in C57 Black mouse kidney at 10 mg/kg, po; type: ADME, organism-based; design: route oral, dose 10 mg/kg; summary of the method: as §1
[24] = Cmax in C57 Black mouse plasma at 10 mg/kg, po; type: ADME, organism-based; design: route oral, dose 10 mg/kg; summary of the method: as §1
[25] = Tmax in C57 Black mouse kidney at 10 mg/kg, po; type: ADME, organism-based; summary of the method: as §2
[26] = AUClast in C57 Black mouse kidney at 10 mg/kg, iv; type: ADME, organism-based; design: route intravenous, time 0 - last, dose 10 mg/kg; summary of the method: as §1
[27] = Tmax in C57 Black mouse spleen at 10 mg/kg, po; type: ADME, organism-based; summary of the method: as §2
[28] = AUCall in C57 Black mouse spleen at 10 mg/kg, po; type: ADME, organism-based; design: dose 10 mg/kg; summary of the method: as §1
CYP3A4 = CYP3A4 (Homo sapiens, UniProt P08684); assay: Inhibition of human CYP3A4 using fluorogenic substrate incubated for 60 mins in presence of NADPH by fluorescence assay relative to control; type: ADME; conditions: probe fluorogenic substrate; summary of the method: as §3
CYP3A4, sequence (P08684 whole entry): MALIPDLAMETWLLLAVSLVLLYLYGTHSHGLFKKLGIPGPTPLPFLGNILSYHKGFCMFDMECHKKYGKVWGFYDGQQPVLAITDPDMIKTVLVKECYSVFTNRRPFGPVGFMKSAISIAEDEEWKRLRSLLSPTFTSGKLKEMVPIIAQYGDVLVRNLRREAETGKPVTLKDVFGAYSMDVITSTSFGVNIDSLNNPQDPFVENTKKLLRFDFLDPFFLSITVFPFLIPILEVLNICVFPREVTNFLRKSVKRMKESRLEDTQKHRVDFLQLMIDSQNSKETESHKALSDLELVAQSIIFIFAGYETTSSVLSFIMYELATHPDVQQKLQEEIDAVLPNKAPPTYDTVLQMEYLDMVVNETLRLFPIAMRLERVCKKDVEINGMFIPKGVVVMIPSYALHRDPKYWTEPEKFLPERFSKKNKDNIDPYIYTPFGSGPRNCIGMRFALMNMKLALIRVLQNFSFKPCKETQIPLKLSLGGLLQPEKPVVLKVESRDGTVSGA

[29] = Half life in human plasma at 1 uM after 60 to 120 mins by HPLC-MS/MS analysis; type: ADME, cell-free; conditions: time 60-120 min
Summary of the method: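 Buffer containing test compound at 1 µM was mixed with human or mouse blood plasma and incubated at 37 °C for 60–120 min. Parent compound remaining gave the plasma half-life and the percentage stable at 2 h.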

[30] = AUCinfinity in C57 Black mouse kidney at 10 mg/kg, iv; type: ADME, organism-based; design: route intravenous, time infinity, dose 10 mg/kg; summary of the method: as §1
[31] = Half life in C57 Black mouse plasma at 10 mg/kg, po; type: ADME, organism-based; summary of the method: as §2
[32] = AUCinfinity in C57 Black mouse plasma at 10 mg/kg, iv; type: ADME, organism-based; design: route intravenous, time infinity, dose 10 mg/kg; conditions: in vivo; summary of the method: as §1
[33] = AUCinfinity in C57 Black mouse plasma at 10 mg/kg, po; type: ADME, organism-based; design: route oral, time infinity, dose 10 mg/kg; summary of the method: as §1
[34] = AUCall in C57 Black mouse brain at 10 mg/kg, iv; type: ADME, organism-based; design: dose 10 mg/kg; summary of the method: as §1
[35] = Thermodynamic solubility of compound in PBS at 1 mg/ml after 24 hrs by LC-MS/MS analysis; type: physicochemical; conditions: read-out: Therm_solubility
Summary of the method: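 Compound was equilibrated at 1 mg/mL and at 0.1 mg/mL in PBS containing 5% (v/v) DMSO, for 24 h at 21 °C. Samples were centrifuged at 15,000 g for 10 min and the supernatant was quantified by LC-MS/MS, n = 3.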

[36] = Half life in C57 Black mouse muscle at 10 mg/kg, iv; type: ADME, organism-based, Muscle tissue; summary of the method: as §2
[37] = Cmax in C57 Black mouse liver at 10 mg/kg, iv; type: ADME, organism-based; design: route intravenous, dose 10 mg/kg; summary of the method: as §1
[38] = Intrinsic clearance in mouse microsomes at 1 uM up to 120 mins by HPLC/MS-MS analysis; type: ADME, Microsome

Work on O=C(CCCc1cccs1)N1CCN(c2ccc(C(F)(F)F)cc2)CC1 yielded an AUC [1] of 77.3 ng·h/mL, a Cmax [2] of 1030 ng/mL and an AUC(0-inf) [3] of 253 ng·h/mL. For the same compound, the AUC(0-t) [4] was 77.3 ng·h/mL, the Cmax [5] was 1430 ng/mL and the half-life [6] was 34.2 min. For the same compound, the AUC(0-inf) [7] was 4090 ng·h/mL, the half-life [8] was 60 min and the Vd [9] was 3.06 L/kg. It also gave a microsomal CLint at 1 µM [10] of 116 µL/min/mg, a half-life [11] of 66 min and a Vd [12] of 3.06 L/kg. It also gave an AUC(0-inf) [13] of 475 ng·h/mL, a Vd [14] of 1.83 L/kg and a Tmax [15] of 15 min. The efflux ratio at 0.5 h, 10 µM [16] was 0.9, the “fold change (FC)” value (C2C12) was 2.57 and the AUC [17] was 520 ng·h/mL. It also gave an inhibition at 1 h (CYP2D6) of -2.7%, an AUC(0-inf) [18] of 774 ng·h/mL and a hepatic extraction ratio at 2 h, 1 µM [19] of 0.48. It also gave an AUC [20] of 320 ng·h/mL, a Vd [21] of 1.69 L/kg and an AUC(0-t) [22] of 4050 ng·h/mL. The Cmax [23] was 1640 ng/mL, the Cmax [24] was 787 ng/mL and the Tmax [25] was 15 min. It also gave an AUC(0-t) [26] of 320 ng·h/mL, a Tmax [27] of 15 min and an AUC [28] of 1260 ng·h/mL. The inhibition at 1 h (CYP3A4) was 80.2%, the half-life at 1 µM [29] was 808 min and the AUC(0-inf) [30] was 348 ng·h/mL. For the same compound, the half-life [31] was 45.6 min, the AUC [32] was 244 ng·h/mL and the AUC(0-inf) [33] was 523 ng·h/mL. It also gave an AUC [34] of 246 ng·h/mL, a solubility thermodynamic at 24 h [35] of 4 µg/mL (≈ 10.5 µM) and a half-life [36] of 31.2 min. It also gave a Cmax [37] of 1830 ng/mL and a microsomal CLint at 1 µM [38] of 226 µL/min/mg.
